# Data from ChEMBL document CHEMBL1165947, “Synthesis and antitumor activity of 2,5-bis(3'-indolyl)-furans and 3,5-bis(3'-indolyl)-isoxazoles, nortopsentin analogues” (Bioorg Med Chem, 2010).
# How the values were obtained:
# [1] = test system: EKVX; assay: Growth inhibition of human EKVX cells; format: functional
# [2] = Cytotoxicity against human 1657L cells after 4 days by modified propidium iodide staining-based fluorescence assay; format: functional, cell-based; details: 96 h
# In short: (§1)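 Cells cultured in RPMI 1640 with 10% fetal calf serum and 0.1 mg/mL gentamicin at 37 °C, 5% CO2. Cells from exponential cultures were trypsinized and plated at 4.000-20.000 cells/well by line. After 24 h recovery, compounds were added at five log-spaced concentrations (highest 100 μg/mL) for 4 days. Proliferation was read as DNA content with aqueous propidium iodide (7 μg/ml), fluorescence ex 530/em 620 nm. Points were run in triplicate.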
# [3] = test system: HOP-62; assay: Growth inhibition of human HOP62 cells; format: functional
# [4] = test system: SW-620; assay: Growth inhibition of human SW620 cells; format: functional
# In short: (§2)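 Values come from the NCI in vitro disease-oriented human tumor cell screen. GI50 is the concentration giving 50% growth inhibition of tumor cells; pGI50 is its −log molar form.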
# [5] = test system: MOLT-4; assay: Growth inhibition of human MOLT4 cells; format: functional; in short: as §2
# [6] = test system: SF-268; assay: Growth inhibition of human SF268 cells; format: functional; in short: as §2
# [7] = test system: OVCAR-3; assay: Growth inhibition of human OVCAR-3 cells; format: functional; in short: as §2
# [8] = test system: NCI-H522; assay: Growth inhibition of human NCI-H522 cells; format: functional; in short: as §2
# [9] = test system: T-24; assay: Cytotoxicity against human T24 cells after 4 days by modified propidium iodide staining-based fluorescence assay; format: functional, cell-based; details: T-24, 96 h; in short: as §1
# [10] = test system: U-251; assay: Growth inhibition of human U251 cells; format: functional; in short: as §2
# [11] = test system: HCT-116; assay: Growth inhibition of human HCT116 cells; format: functional
# [12] = test system: SF-539; assay: Growth inhibition of human SF539 cells; format: functional; in short: as §2
# [13] = Cytotoxicity against human LXFA 526L cells after 4 days by modified propidium iodide staining-based fluorescence assay; format: functional, cell-based; details: 96 h; in short: as §1
# [14] = test system: OVCAR-4; assay: Growth inhibition of human OVCAR4 cells; format: functional; in short: as §2
# [15] = Cytotoxicity against human MEXF 462NL cells after 4 days by modified propidium iodide staining-based fluorescence assay; format: functional, cell-based; details: 96 h; in short: as §1
# [16] = test system: HL-60(TB); assay: Growth inhibition of human HL-60(TB) cells; format: functional
# In short: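 Values come from the NCI in vitro disease-oriented human tumour cell line screen, not from this lab's propidium iodide assay. GI50 is the concentration giving 50% inhibition of net cell growth, also reported as pGI50, the −log of that molar concentration.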
# [17] = Cytotoxicity against human RXF 486L cells after 4 days by modified propidium iodide staining-based fluorescence assay; format: functional, cell-based; details: 96 h; in short: as §1
# [18] = test system: A549; assay: Cytotoxicity against human A549 cells after 4 days by modified propidium iodide staining-based fluorescence assay; format: functional, cell-based; details: A549, 96 h; in short: as §1
# [19] = test system: LOX IMVI; assay: Growth inhibition of human LOXIMVI cells; format: functional
# [20] = Growth inhibition of human […] cells; format: functional; in short: as §2
# [21] = test system: SN12C; assay: Growth inhibition of human SN12C cells; format: functional; in short: as §2
# [22] = test system: DU-145; assay: Cytotoxicity against human DU145 cells after 4 days by modified propidium iodide staining-based fluorescence assay; format: functional, cell-based; details: DU-145, 96 h; in short: as §1
# [23] = test system: IGROV-1; assay: Growth inhibition of human IGROV1 cells; format: functional
# [24] = Cytotoxicity against human UXF 1138L cells after 4 days by modified propidium iodide staining-based fluorescence assay; format: functional, cell-based; details: 96 h; in short: as §1
# [25] = test system: OVCAR-8; assay: Growth inhibition of human OVCAR8 cells; format: functional; in short: as §2
# [26] = test system: SK-MEL-5; assay: Growth inhibition of human SK-MEL-5 cells; format: functional; in short: as §2
# [27] = test system: PANC-1; assay: Cytotoxicity against human PANC1 cells after 4 days by modified propidium iodide staining-based fluorescence assay; format: functional, cell-based; details: PANC-1, 96 h; in short: as §1
# [28] = test system: TK-10; assay: Growth inhibition of human TK10 cells; format: functional; in short: as §2
# [29] = test system: NCI-H23; assay: Growth inhibition of human NCI-H23 cells; format: functional; in short: as §2
# [30] = test system: SNB-19; assay: Growth inhibition of human SNB19 cells; format: functional; in short: as §2
# [31] = Cytotoxicity against human LXFA 289L cells after 4 days by modified propidium iodide staining-based fluorescence assay; format: functional, cell-based; details: 96 h; in short: as §1
# [32] = test system: NCI-H226; assay: Growth inhibition of human NCI-H226 cells; format: functional; in short: as §2
# [33] = test system: A549; assay: Growth inhibition of human A549 cells; format: functional
# [34] = test system: LNCaP; assay: Cytotoxicity against human LNCAP cells after 4 days by modified propidium iodide staining-based fluorescence assay; format: functional, cell-based; details: 96 h; in short: as §1
# [35] = test system: 786-0; assay: Growth inhibition of human 786-0 cells; format: functional
# [36] = Growth inhibition of human Hs 578T cells; format: functional
# [37] = test system: NCI/ADR-RES; assay: Growth inhibition of human NCI/ADR-RES cells; format: functional; in short: as §2
# [38] = test system: NCI-H460; assay: Cytotoxicity against human H460 cells after 4 days by modified propidium iodide staining-based fluorescence assay; format: functional, cell-based; details: NCI-H460, 96 h; in short: as §1
# [39] = Cytotoxicity against human 1781L cells after 4 days by modified propidium iodide staining-based fluorescence assay; format: functional, cell-based; details: 96 h; in short: as §1
# [40] = Cytotoxicity against human 1752L cells after 4 days by modified propidium iodide staining-based fluorescence assay; format: functional, cell-based; details: 96 h; in short: as §1
# [41] = test system: SK-OV-3; assay: Growth inhibition of human SKOV3 cells; format: functional; in short: as §2
# [42] = test system: NCI-H460; assay: Growth inhibition of human NCI-H460 cells; format: functional; in short: as §2
structure (smiles),measurement,setting,value
COc1ccc2c(c1)c(-c1ccc(-c3cn(C)c4ccc(OC)cc34)o1)cn2C,GI50,[1],5.48 µM
same,IC50,[2],> 100 µg/mL
same,GI50,[3],> 100 µM
same,GI50,[4],4.55 µM
same,GI50,[5],> 100 µM
same,GI50,[6],9.25 µM
same,GI50,[7],8.51 µM
same,GI50,[8],3.42 µM
same,IC50,[9],> 100 µg/mL
same,GI50,[10],3.66 µM
same,GI50,[11],8.8 µM
same,GI50,[12],2.47 µM
same,IC50,[13],5.8 µg/mL
same,GI50,[14],2.06 µM
same,IC50,[15],12.5 µg/mL
same,GI50,[16],1.98 µM
same,IC50,[17],> 100 µg/mL
same,IC50,[18],9.6 µg/mL
same,GI50,[19],10.4 µM
same,GI50,[20],2.25 µM
same,GI50,[21],21.6 µM
same,IC50,[22],> 100 µg/mL
same,GI50,[23],29.6 µM
same,IC50,[24],13.7 µg/mL
same,GI50,[25],8.02 µM
same,GI50,[26],10.4 µM
same,IC50,[27],6.4 µg/mL
same,GI50,[28],11 µM
same,GI50,[29],17.3 µM
same,GI50,[30],29.8 µM
same,IC50,[31],> 100 µg/mL
same,GI50,[32],23.6 µM
same,GI50,[33],18.4 µM
same,IC50,[34],28.2 µg/mL
same,GI50,[35],> 100 µM
same,GI50,[36],5.11 µM
same,GI50,[37],2.37 µM
same,IC50,[38],22.2 µg/mL
same,IC50,[39],22 µg/mL
same,IC50,[40],77.4 µg/mL
same,GI50,[41],> 100 µM
same,GI50,[42],9.89 µM
